The source of these data is ChEMBL document CHEMBL4819095, “Development of ciclesonide analogues that block SARS-CoV-2 RNA replication” (Bioorg Med Chem Lett, 2021).

The source made the active and inactive calls. The rule behind the calls is not given here.

The test system of data set [1] is Vero C1008. The data set can be described thus: Cytotoxicity against African green monkey Vero E6 cells expressing TMPRSS2 assessed as reduction in cell viability at 40 uM incubated for 18 hrs by LDH assay. It counts as cell-based. As to conditions: chlorocebus sabaeus, vero c1008, 18 h. In a few lines: (§1)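 Vero E6/TMPRSS2 cells exposed for 18 h to compounds at concentrations up to 40 µM. Cytotoxicity read as lactate dehydrogenase (LDH) release. Each independent experiment run in triplicate.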

Data set [2] deals with Vero C1008. The experiment in a line: Cytotoxicity against African green monkey Vero E6 cells expressing TMPRSS2 assessed as reduction in cell viability upto 40 uM incubated for 18 hrs by LDH assay. The format is cell-based. To be noted: chlorocebus sabaeus, vero c1008, 18 h. In a few lines: as §1
For data set [3], the system named is SARS-CoV-2. The data set can be described thus: Antiviral activity against SARS-CoV-2 JPN/TY/WK-251 infected in African green monkey Vero E6 cells expressing TMPRSS2 assessed as reduction in viral RNA replication by measuring replication copies assessed per well at 10 uM incubated for 18 hrs by qRT-PCR analysis. It counts as functional. Background: In qPCR the cycle at which signal appears reflects the starting amount.

Data set [4] deals with SARS-CoV-2. The data set can be described thus: Antiviral activity against SARS-CoV-2 JPN/TY/WK-251 infected in African Green monkey Vero E6 cells expressing TMPRSS2 assessed as reduction in viral plaques incubated for 18 hrs by plaque reduction assay. It counts as functional, organism-based. As to conditions: Severe acute respiratory syndrome coronavirus 2, dose 0.625-80 µM. A general note: Plaque reduction counts the foci of infection that form in a cell layer.

Data set [5] has as its system Vero C1008. The data set can be described thus: Cytotoxicity against African green monkey Vero E6 cells expressing TMPRSS2 assessed as reduction in cell viability at 20 uM incubated for 18 hrs by LDH assay. The format is cell-based. To be noted: chlorocebus sabaeus, vero c1008, 18 h. In a few lines:
as §1

The mark [6] stands for this setting: Severe acute respiratory syndrome coronavirus 2.

On to `C[C@]12C=CC(=O)C=C1CC[C@@H]1[C@@H]2[C@@H](O)C[C@@]2(C)[C@H]1C[C@H]1O[C@@H](C3CCCCC3)O[C@]12C(=O)CI`, for which the Activity entry in the data set with Vero C1008 [1] is “Toxic”.
As for `CC(C)C(=O)NCC(=O)[C@@]12O[C@H](C3CCCCC3)O[C@@H]1C[C@H]1[C@@H]3CCC4=CC(=O)C=C[C@]4(C)[C@H]3[C@@H](O)C[C@@]12C`, in the data set with Vero C1008 [2], the Activity result is “Non-Toxic”.
For `C[C@]12C=CC(=O)C=C1CC[C@@H]1[C@@H]2[C@@H](O)C[C@@]2(C)[C@H]1C[C@H]1O[C@@H](C3CCCCC3)O[C@]12C(=O)CBr`, the outcome with SARS-CoV-2 [3] (setting [6]) was Active. The Activity result in the data set with Vero C1008 [1] is recorded as “Toxic”.
Regarding `C[C@]12C=CC(=O)C=C1CC[C@@H]1[C@@H]2[C@@H](O)C[C@@]2(C)[C@H]1C[C@H]1O[C@@H](C3CCCCC3)O[C@]12C(=O)CN=[N+]=[N-]`, the Activity entry in the data set on Vero C1008 [2] was “Non-Toxic”; with SARS-CoV-2 [4], “Dose-Dependent Effect”; in the data set on SARS-CoV-2 [3], 2.1 10^5No_unit.
With `C[C@]12C=CC(=O)C=C1CC[C@@H]1[C@@H]2[C@@H](O)C[C@@]2(C)[C@H]1C[C@H]1O[C@@H](C3CCCCC3)O[C@]12C(=O)CN`, the Activity result in the data set on Vero C1008 [5] is on record as “Toxic”.
For the compound `CN(C)CC(=O)[C@@]12O[C@H](C3CCCCC3)O[C@@H]1C[C@H]1[C@@H]3CCC4=CC(=O)C=C[C@]4(C)[C@H]3[C@@H](O)C[C@@]12C`, in the data set on Vero C1008 [1], the Activity entry is “Toxic”.
Consider `CC(C)C(=O)OCC(=O)[C@@]12O[C@H](C3CCCCC3)O[C@@H]1C[C@H]1[C@@H]3CCC4=CC(=O)C=C[C@]4(C)[C@H]3[C@@H](O)C[C@@]12C` [CICLESONIDE], for which the Activity entry was “Non-Toxic” with Vero C1008 [2], “Dose-Dependent Effect” in the data set with SARS-CoV-2 [4] and 5.2 10^5No_unit in the data set with SARS-CoV-2 [3].
Consider `C[C@]12C=CC(=O)C=C1CC[C@@H]1[C@@H]2[C@@H](O)C[C@@]2(C)[C@H]1C[C@H]1O[C@@H](C3CCCCC3)O[C@]12C(=O)COS(C)(=O)=O`, for which the Activity result in the data set on Vero C1008 [5] is listed as “Toxic”. For the same compound, in the data set on SARS-CoV-2 [3] (setting [6]), the result was Active.
On to `C[C@]12C=CC(=O)C=C1CC[C@@H]1[C@@H]2[C@@H](O)C[C@@]2(C)[C@H]1C[C@H]1O[C@@H](C3CCCCC3)O[C@]12C(=O)CO` [DESISOBUTYRYLCICLESONIDE], for which the Activity result is “Dose-Dependent Effect” in the data set on SARS-CoV-2 [4] and “Toxic” with Vero C1008 [5]. Also, the result in the data set on SARS-CoV-2 [3] (setting [6]) was Active.
As to `C[C@]12C=CC(=O)C=C1CC[C@@H]1[C@@H]2[C@@H](O)C[C@@]2(C)[C@H]1C[C@H]1O[C@@H](C3CCCCC3)O[C@]12C(=O)CCl`, the Activity result was “Non-Toxic” in the data set on Vero C1008 [2], “Dose-Dependent Effect” with SARS-CoV-2 [4] and 4.6 10^5No_unit in the data set on SARS-CoV-2 [3].
